# Experimental data pooled from the literature.
# Compare with care: the assays were run in different laboratories.
# MAPK3: Mitogen-activated protein kinase 3 (MAPK3, Homo sapiens, UniProt P27361)
# TNKS: Poly [ADP-ribose] polymerase tankyrase-1 (TNKS, Homo sapiens, UniProt O95271)
# CDK9 with cyclin T1: Cyclin-dependent kinase 9, with cyclin T1 (CDK9, Homo sapiens, UniProt P50750)
# FABP4: Fatty acid-binding protein, adipocyte (FABP4, Homo sapiens, UniProt P15090)
# DPP4: Dipeptidyl peptidase 4 (DPP4, Homo sapiens, UniProt P27487)
# AKT1: RAC-alpha serine/threonine-protein kinase (AKT1, Homo sapiens, UniProt P31749)
# SLC22A13: SLC22A13 (Homo sapiens, UniProt Q9Y226)
# CYP2C9: Cytochrome P450 2C9 (CYP2C9, Homo sapiens, UniProt P11712)
Structure (SMILES),target,assay,system,conditions,IC50 [µM]
c1ccc(-c2ccc3c(c2)NC(C2Nc4cc(-c5ccccc5)ccc4O2)O3)cc1 (stereo not shown),MAPK3,"enzyme activity, inhibitor, ADP detection",,,10.6
COc1ccc2c(=O)[nH]c3c(nnn3Cc3ccc(C)cc3)c2c1,TNKS,"enzyme activity, inhibitor, fluorescence",,,0.112
CC(C)(O)c1ccc(-c2nc3cc(NC(=O)c4cnc(OCc5ccccc5)nc4)ccc3c(=O)[nH]2)cc1,TNKS,"enzyme activity, inhibitor",,,6.36
Cc1cc2c(C(N)=O)c(N)n(-c3c(C)ccc(O)c3C)c2nc1C,"Proto-oncogene tyrosine-protein kinase Src (SRC, Homo sapiens, UniProt P12931)","enzyme activity, inhibitor, TR-FRET",,,0.0064
CNS(=O)(=O)c1ccc(Nc2ncc(C(F)(F)F)c([C@H]3CC[C@](C)(O)CC3)n2)c(C)c1,CDK9 with cyclin T1,"enzyme activity, inhibitor, radiometric",,,> 10
CC(=O)N1C(=O)NC(C)=C(C(=O)OCc2ccccc2)C1c1cccc([N+](=O)[O-])c1 (racemic),"Voltage-dependent T-type calcium channel subunit alpha-1H (CACNA1H, Homo sapiens, UniProt O95180)","ion current, inhibitor, patch clamp",,,3.6
CN(C)C(=O)c1cc2cnc(Nc3cc(C(F)(F)F)c(-c4ccc5c(=O)cc(N6CCOCC6)oc5c4)cn3)nc2n1C1CCCC1,CDK9 with cyclin T1,"enzyme activity, inhibitor, radiometric",,,> 10
COc1cc(Cl)ncc1C(=O)Nc1ccc2c(=O)[nH]c(-c3ccc(C(C)(C)O)cc3)nc2c1,TNKS,"enzyme activity, inhibitor",,,0.303
CCCCCCCCC(=O)O,FABP4,"ligand displacement, fluorescence",,pH 7.5,30
CNS(=O)(=O)c1ccc(Nc2ncc3cc(Cl)c(=O)n(C4CCCC4)c3n2)c(C)c1,CDK9 with cyclin T1,"enzyme activity, inhibitor, radiometric",,,> 10
Cc1nc2n(c(=O)c1CCN1CCC(c3noc4cc(F)ccc34)CC1)CCCC2O (stereo not shown),DPP4,"enzyme activity, inhibitor, absorbance",,,48.9
C[C@@H]1CNC[C@H](C)[C@@]1(O)c1ccc(-c2ccnc3[nH]cc(F)c23)cc1,AKT1,"target engagement in cells, BRET",,,38.9
COc1cc(C(=O)NS(=O)(=O)c2ccccc2C)ccc1Cc1cn(C)c2ccc(NC(=O)OC3CCCC3)cc12,"Protein disulfide-isomerase A3 (PDIA3, Homo sapiens, UniProt P30101)","enzyme activity, inhibitor",,,25
COc1ccc(-c2oc3cc(Nc4ncc5cc(C(=O)N(C)C)n(C6CCCC6)c5n4)ccc3c(=O)c2F)cc1,CDK9 with cyclin T1,"enzyme activity, inhibitor, radiometric",,,0.0276
OC1(c2ccc(-c3ccnc4[nH]cc(F)c34)cc2)CCCNC1 (stereo not shown),AKT1,"target engagement in cells, BRET",,,22.4
COc1cc(-c2ccccc2)ncc1C(=O)Nc1ccc2c(=O)[nH]c(-c3ccc(C(C)(C)O)cc3)nc2c1,TNKS,"enzyme activity, inhibitor",,,0.0869
Cc1nc2c(F)cc(-c3ccnc(Nc4ccc5c(=O)cc(N6CCOCC6)oc5c4)n3)cc2n1C(C)C,CDK9 with cyclin T1,"enzyme activity, inhibitor, radiometric",,,0.024
CCc1oc2cc(F)ccc2c1C(=O)c1cc(Br)c(O)c(Br)c1,SLC22A13,"transporter uptake, inhibitor, radiometric",,oocytes,39.6
Nc1ncnc2c1ncn2[C@@H]1O[C@H](CSCC[C@H](N)C(=O)O)[C@@H](O)[C@H]1O,"Histone-lysine N-methyltransferase SETDB1 (SETDB1, Homo sapiens, UniProt Q15047)","enzyme activity, inhibitor",,,2.21
Cc1cc(-c2ccnc3[nH]cc(F)c23)cc(F)c1[C@@]1(O)[C@H](C)CN(C(=O)CN)C[C@@H]1C,AKT1,"enzyme activity, inhibitor, radiometric",,,0.165
CN(C)C(=O)c1cc2cnc(Nc3ccc(-c4ccc5c(=O)cc(N6CCOCC6)oc5c4)cc3)nc2n1C1CCCC1,CYP2C9,"enzyme activity, inhibitor, fluorescence",,pH 8,0.044
CCc1oc2ccccc2c1C(=O)c1cc(Br)c(O)c(Br)c1,SLC22A13,"transporter uptake, inhibitor, radiometric",,oocytes,12.5
O=C(O)CCC(=O)OCCN(Cc1ccc(Oc2ccc([N+](=O)[O-])cc2)cc1)C(=O)C(Cl)Cl,MAPK3,"enzyme activity, inhibitor, ADP detection",,,2.69
O=C(O)C(F)(F)C(F)(F)C(F)(F)C(F)(F)C(F)(F)C(F)(F)C(F)(F)C(F)(F)C(F)(F)C(F)(F)C(F)(F)F,FABP4,"ligand displacement, fluorescence",,pH 7.5,1.61
Cc1cc(-c2ccnc3[nH]cc(F)c23)cc(F)c1[C@@]1(O)[C@H](C)CN(C2CCS(=O)(=O)CC2)C[C@@H]1C,AKT1,"enzyme activity, inhibitor, radiometric",,,0.346
O=C(CCCCc1ccc(CO)cc1)C(F)(F)C(F)(F)F,"Phospholipase A2 group V (PLA2G5, Homo sapiens, UniProt P39877)","enzyme activity, inhibitor",,,228
CN(C)C(=O)c1cc2cnc(Nc3ccc(-c4ccc5c(=O)cc(N6CCNCC6)oc5c4)cc3)nc2n1C1CCCC1,CDK9 with cyclin T1,"enzyme activity, inhibitor, radiometric",,,0.0062
O=C(O)C(F)(F)C(F)(F)C(F)(F)C(F)(F)C(F)(F)C(F)(F)C(F)(F)C(F)(F)C(F)(F)C(F)(F)C(F)(F)C(F)(F)C(F)(F)C(F)(F)C(F)(F)F,"Sterol carrier protein 2 (Homo sapiens, UniProt P22307)","ligand displacement, fluorescence",,,19.1
CC1CNCCC1(O)c1ccc(-c2ccnc3[nH]cc(F)c23)cc1 (stereo not shown),AKT1,"target engagement in cells, BRET",,,30.9
NC/C(=C\F)COc1cccc(Cn2c(=S)[nH]c(=O)c3[nH]cnc32)c1,"Myeloperoxidase (Mus musculus, UniProt P11247)","enzyme activity, inhibitor",,,0.1
c1cc(-c2ccc(C3CCNCC3)cc2)c2cc[nH]c2n1,AKT1,"target engagement in cells, BRET",,,> 50
COc1ccc(-c2cc(=O)c3ccc(Nc4ncc5cc(C(=O)N(C)C)n(C6CCCC6)c5n4)cc3o2)cc1,CDK9 with cyclin T1,"enzyme activity, inhibitor, radiometric",,,0.00076
O=C(Nc1ccc2[nH]nc(-c3ccncc3)c2c1)[C@@H]1CCN(CC(=O)N2CCN(c3ccc(-c4ncccn4)cc3)CC2)C1,MAPK3,"enzyme activity, inhibitor",,,0.00499
CCCCCCCCCC(=O)O,FABP4,"ligand displacement, fluorescence",,pH 7.5,3.39
COc1ccc(-c2coc3cc(O)ccc3c2=O)cc1,CYP2C9,"enzyme activity, inhibitor","human, liver microsomes",15 min,5.63
CCCCCCCCCCC(=O)O,FABP4,"ligand displacement, fluorescence",,pH 7.5,2.25
OC1(c2ccc(-c3ccnc4[nH]cc(F)c34)cc2)CCNC1 (stereo not shown),AKT1,"target engagement in cells, BRET",,,18.1
Cc1c(N2CCOCC2)oc2c(-c3ccc(Nc4ncc5cc(C(=O)N(C)C)n(C6CCCC6)c5n4)cc3F)cccc2c1=O,CDK9 with cyclin T1,"enzyme activity, inhibitor, radiometric",,,0.338
CNCC(=O)OCc1cccnc1N(C)C(=O)OC(C)[n+]1cnn(C[C@](O)(c2cc(F)ccc2F)[C@@H](C)c2nc(-c3ccc(C#N)cc3)cs2)c1 (stereo partly shown),DPP4,"enzyme activity, inhibitor, absorbance",,,6.6
CCCCCCCC(=O)O,FABP4,"ligand displacement, fluorescence",,pH 7.5,32.7
COc1ccc(-c2cc(=O)c3cccc(Nc4ncc5cc(C(=O)N(C)C)n(C6CCCC6)c5n4)c3o2)cc1,CDK9 with cyclin T1,"enzyme activity, inhibitor, radiometric",,,> 10
CNS(=O)(=O)c1ccc(Nc2ncc(C(F)(F)F)c(N3CCC[C@](C)(O)C3)n2)c(C)c1,CDK9 with cyclin T1,"enzyme activity, inhibitor, radiometric",,,> 10
OC1(c2ccc(-c3ccnc4[nH]cc(F)c34)cc2)CCCNCC1 (stereo not shown),AKT1,"enzyme activity, inhibitor, radiometric",,,0.4
